Screening results from PubChem BioAssay.
The list is not random: actives were taken first. Their share in the collection is about 2.3%.
TRPC4 block = inhibitors of mouse TRPC4 channel, primary screen, Fluo4 calcium, HEK293 TRPC4beta/mu-opioid cells; Short transient receptor potential channel 4 (Mus musculus), Q9QUQ5; DAMGO-evoked Fluo4 calcium flux; hits give low values; B-score at 10 µM; hit rate 0.39% among 300,000; AID 2247, 2010;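 active means B-score over 3 SD under the library average, no early fluorescence shift, positive overall ratio signal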
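test system = HEK293 cells with stable TRPC4beta plus mu-opioid receptor expression | detection = Fluo4 Ca2+ flux fluorescence | read-out = integrated fluorescence ratio relative to baseline, converted to per-well B score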
TRPC4 potent = positive allosteric modulators of TRPC4, primary screen, cell-based, mouse TRPC4beta, HEK293 mu-opioid, Fluo-4 calcium | B-score at 10 µM | AID 2227, 2009 | Short transient receptor potential channel 4 (Mus musculus), Q9QUQ5 | DAMGO EC20, Fluo-4 Ca2+ flux; hits give high values | hit rate 0.42% among 310,000;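 active means B-score of calcium response area above 5 SD of library B-scores, with initial fluorescence ratio within 5 SD of library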
TRPC4 agonist = activators of mouse TRPC4 channel, primary screen, Fluo4 calcium, HEK293 TRPC4beta/mu-opioid cells | Short transient receptor potential channel 4 (Mus musculus), Q9QUQ5 | hit rate 0.49% among 310,000 | AID 2237, 2010 | Fluo4 calcium fluorescence; hits give high values | B-score at 10 µM;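 active means B-score above 5 SD of library B-scores, and initial fluorescence ratio not above library mean plus 5 SD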;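 further: positive B-score marks a calcium rise read as TRPC4 activation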
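Test system: HEK293 cells stably co-expressing mouse TRPC4beta and mu-opioid receptor | Schedule: Fluo4 dye loading 45 min at room temperature, 110 s recording | Measured by: Kinetic Fluo4 calcium fluorescence, 5 s baseline at 1 Hz | Evaluation: B score of integrated ratio | Controls: Buffer (low) and maximal DAMGO (high)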
TRPC6 inh = mouse TRPC6 channel inhibitors, primary screen, cell-based, HEK293, membrane potential dye | ACh-evoked depolarization; hits give low values | B-score at 10 µM | Short transient receptor potential channel 6 (Mus musculus), Q61143 | hit rate 1.1% among 310,000;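 active means B-score under library mean minus 3 SD, initial fluorescence not abnormally high, positive integrated signal ratio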;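 further: B-score derived from integrated fluorescence ratio over the kinetic read; more negative B-score means stronger inhibition of depolarization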
TRPC6 activator = mouse TRPC6 channel activators, primary screen, cell-based, HEK293, membrane potential dye. Short transient receptor potential channel 6 (Mus musculus), Q61143. hit rate 0.13% among 310,000. HEK293-TRPC6 membrane potential dye fluorescence; hits give high values. B-score at 10 µM;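 active means B-score of the integrated fluorescence ratio above library mean plus 3 SD, and starting fluorescence ratio within library mean plus 5 SD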;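 further: higher score means more depolarization so channel activation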
TRPC4 sel inh 2 = second selectivity test of TRPC6 inhibitors: effect on mouse TRPC4; HEK293 TRPC4/MOR, membrane potential dye fluorescence; channel activated by saturating DAMGO dose; AID 2776; hit rate 42% among 920; shares compounds with TRPC6 inh; inhibition, % at 10 µM;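 active means compounds whose fluorescence signal differed from control wells by over 3 SD, either direction, in both duplicate plates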
TRPC4 spec = mouse TRPC4 modulation by TRPC6 hits, confirmation, selectivity assay for TRPC6 inhibitor project, cell-based, HEK293 TRPC4/mu-opioid, membrane potential dye; AID 2777, 2010; hit rate 61% among 920; shares compounds with TRPC6 inh; membrane potential fluorescence; activity change, negative = inhibition, % at 10 µM;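 active means rise or fall in signal beyond 3 SD of buffer-only wells in both replicate plates, either sign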;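 further: integrated kinetic ratio of fluorescence range over baseline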
HEK293 MPD ctr 2-1 = nonspecific membrane potential effects, parental HEK293, confirmation, counter-screen for TRPC6 inhibitor project, cell-based, second counter screen | shares compounds with TRPC6 inh | parental HEK293 membrane potential dye fluorescence; maximal acetylcholine challenge after compound addition | signal change vs control, % at 10 µM | hit rate 31% among 920 | AID 2779, 2010;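 active means membrane potential signal moving either way by over 3 SD of the maximum-effect control, in both duplicate plates, meaning non-specific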
HEK293 MPD ctr-1 = membrane potential modulation in parental HEK293, confirmation, counter-screen for TRPC6 inhibitor project, cell-based. shares compounds with TRPC6 inh. parental HEK293 membrane potential dye fluorescence. membrane potential signal change, % at 10 µM. hit rate 60% among 920. AID 2780, 2010;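 active means membrane potential signal shifting up or down by more than 3 SD of buffer-only wells, on both duplicate plates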
HEK293 MPD ctr-2 = parental HEK293 membrane potential modulation, confirmation, counter-screen for TRPC6 modulator project, cell-based; shares compounds with TRPC6 inh; membrane potential dye fluorescence; membrane potential signal change, % at 10 µM; hit rate 51% among 2,400; AID 488924, 2010;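 active means membrane potential signal moves up or down beyond 5 SD from buffer-only wells, on both duplicate plates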
HEK293 MPD ctr 2-2 = second counter-screen for TRPC6 modulators: effect in parental HEK293 cells; shares compounds with TRPC6 inh; membrane potential dye fluorescence; after compound, maximal acetylcholine stimulation; inhibition, % at 10 µM; hit rate 14% among 2,400; AID 488926;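 active means membrane potential signal drops by more than 5 SD from the mean control signal, in both duplicate plates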
TRPC4 ctr mod = TRPC4 modulation by TRPC6 hit compounds, confirmation, selectivity assay for TRPC6 modulator project, cell-based, HEK293 TRPC4/mu-opioid, membrane potential dye, mouse; hit rate 69% among 2,400; percent change from control (negative = decrease, positive = increase), % at 10 µM; shares compounds with TRPC6 inh; membrane potential fluorescence; AID 488927, 2010;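 active means membrane potential signal moved up or down beyond 5 SD of buffer control wells, in both duplicate plates, actives on both sides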
TRPC4/MOR inh 2 = mouse TRPC4 off-target activity of TRPC6 modulators, second screen | shares compounds with TRPC6 inh | hit rate 55% among 2,400 | AID 488928 | HEK293 TRPC4/mu-opioid, membrane potential dye fluorescence; stimulated with maximal-effect DAMGO | inhibition, % at 10 µM;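 active means drop in membrane potential signal beyond 5 SD of the control wells in both duplicate plates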;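 further: TRPC4 counter screen for TRPC6 hits run under conditions tuned for TRPC6 not TRPC4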
TRPC6 inh conf = mouse TRPC6 channel inhibitors, confirmation, HEK293 cells, membrane potential dye, duplicate; AID 488960, 2010; ACh-evoked depolarization; hit rate 43% among 3,300; shares compounds with TRPC6 inh; inhibition, % at 10 µM;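 active means fluorescence ratio falls more than 5 SD below the full-stimulation control mean, in both duplicate runs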;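 further: integrated fluorescence ratio of peak minus minimum over baseline after agonist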
TRPC6 act conf = mouse TRPC6 channel activators, confirmation, HEK293 cells, membrane potential dye, duplicate | shares compounds with TRPC6 inh | HEK293-TRPC6 membrane potential dye fluorescence, FDSS | activation, % at 10 µM | hit rate 11% among 2,800 | AID 488961, 2010;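 active means ratio signal rise beyond 5 SD above unstimulated control wells' mean, seen in both duplicate runs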
Large screens that a line does not name were inactive (follow-up assays come after a bar, where shown).

O=C(Nc1cccnc1Cl)c1cccs1	TRPC6 inh -5.1 | HEK293 MPD ctr-2 inactive | HEK293 MPD ctr 2-2 inactive | TRPC4 ctr mod inactive | TRPC4/MOR inh 2 inactive | TRPC6 inh conf inactive | TRPC6 act conf inactive
Cc1cccn2c(=O)c3cc(C#N)c(=NC(=O)c4cccs4)n(CC(C)C)c3nc12	none
Cc1ccc(Nc2nc3ccccc3c(=O)[nH]2)cc1C	none
N=c1sccn1CC(=O)Nc1cc(Cl)ccc1Oc1ccccc1	TRPC6 inh -9.6 | TRPC4 sel inh 2 24% | TRPC4 spec inactive | HEK293 MPD ctr 2-1 inactive | HEK293 MPD ctr-1 inactive | TRPC6 inh conf 69% | TRPC6 act conf inactive
Fc1cccc(Cc2noc(CN3CCCN(C4Cc5ccccc5C4)CC3)n2)c1	TRPC6 inh -5.07 | HEK293 MPD ctr-2 202.0% | HEK293 MPD ctr 2-2 inactive | TRPC4 ctr mod 27.5% | TRPC4/MOR inh 2 70.5% | TRPC6 inh conf 46.5%
O=C(CCCN1C(=O)C2CC=CCC2C1=O)Nc1cccc(F)c1 (centres undefined)	none
CN(CCC#N)C(=O)COC(=O)c1c2c(nc3ccccc13)/C(=C/c1ccco1)CC2	none
CNc1nc(NCc2ccccc2)c2ccccc2n1	TRPC4 block -6, TRPC6 inh -5.3 | HEK293 MPD ctr-2 -110% | HEK293 MPD ctr 2-2 inactive | TRPC4 ctr mod -26% | TRPC4/MOR inh 2 78% | TRPC6 inh conf 54% | TRPC6 act conf inactive
C=CCn1c(=N)n(CC(=O)c2ccc(Cl)cc2)c2ccccc21	TRPC6 inh -5.9 | HEK293 MPD ctr-2 inactive | HEK293 MPD ctr 2-2 inactive | TRPC4 ctr mod 36% | TRPC4/MOR inh 2 93% | TRPC6 inh conf 58%
CCOC(=O)N1CCN(c2ncc(C(F)(F)F)cc2Cl)CC1	none
C[N+]1(CN2C(=O)C3C4C=CC(C4)C3C2=O)CCCCC1 (centres undefined)	TRPC6 inh -5.56 | HEK293 MPD ctr-2 inactive | HEK293 MPD ctr 2-2 inactive | TRPC4 ctr mod inactive | TRPC4/MOR inh 2 inactive | TRPC6 inh conf 48.5% | TRPC6 act conf inactive
CC1(c2cc([N+](=O)[O-])cc([N+](=O)[O-])c2)CC(C)(C)N(C(=O)c2ccccc2)c2ccccc21 (centres undefined)	none
C[N+]1(CC(=O)Nc2ccccc2Cl)CCN(C(=O)c2cccs2)CC1	none
O=C(C1CCCN(Cc2ccccc2F)C1)N1CCCCC1 (centres undefined)	none
CN(C)CCCn1c(SCC(=O)Nc2sc3c(c2C#N)CCCC3)nnc1-c1ccncc1	TRPC6 activator 16 | HEK293 MPD ctr-2 187% | HEK293 MPD ctr 2-2 inactive | TRPC4 ctr mod 28% | TRPC4/MOR inh 2 inactive | TRPC6 inh conf inactive | TRPC6 act conf 76%
Cc1ccc(C)c(N(CC(=O)N/N=C/c2ccc(-c3ccc([N+](=O)[O-])cc3)o2)S(=O)(=O)c2ccccc2)c1	none
COc1ccc(N=c2cc(-c3ccc(O)cc3)oc3ccccc23)cc1	TRPC6 inh -6.07 | HEK293 MPD ctr-2 -93.5% | HEK293 MPD ctr 2-2 inactive | TRPC4 ctr mod -28.0% | TRPC4/MOR inh 2 64.0% | TRPC6 inh conf 41.0% | TRPC6 act conf inactive
CCCCN(C(=O)C(C)Oc1ccc(Br)cc1)c1c(N)n(Cc2ccccc2)c(=O)[nH]c1=O (centres undefined)	none
CCOC(=O)c1sc2ncnc(N3CCN(C(=O)OCC)CC3)c2c1C	none
CCc1ccc(Nc2n[n+](-c3ccccc3)c(-c3c(Cl)cccc3Cl)s2)cc1	none
CCN(CC)S(=O)(=O)c1ccc(N2CCCCC2)c(NC(=O)C2=COCCO2)c1	TRPC6 inh -6, TRPC6 activator 14 | HEK293 MPD ctr-2 178% | HEK293 MPD ctr 2-2 inactive | TRPC4 ctr mod 33% | TRPC4/MOR inh 2 inactive | TRPC6 inh conf 88% | TRPC6 act conf 154%
Fc1ccccc1NC(=S)NCCc1cccc(Cl)c1	none
COc1ccc(C(=O)NNC(=S)NC(=O)/C=C/c2cccs2)cc1	none
CCN(CC)c1ccc(C=C2C(=O)OC(C)(C(C)(C)C)OC2=O)cc1 (centres undefined)	TRPC6 activator 46.3 | HEK293 MPD ctr-2 inactive | HEK293 MPD ctr 2-2 inactive | TRPC4 ctr mod 102.5% | TRPC4/MOR inh 2 inactive | TRPC6 inh conf inactive | TRPC6 act conf inactive
O=C(COc1ccccc1)NCC(c1ccco1)N1CCN(c2ccccc2F)CC1 (centres undefined)	TRPC6 inh -5.9 | HEK293 MPD ctr-2 141% | HEK293 MPD ctr 2-2 inactive | TRPC4 ctr mod 32% | TRPC4/MOR inh 2 46% | TRPC6 inh conf 64%
